# From PubChem BioAssay
# TAAR1 antagonist – antagonists of human TAAR1. hit rate 1.5% among 360,000. inhibition, % at 3 µM. Q96RJ0. AID 624466. CHO RD-HGA16 TAAR1, Fluo-8 calcium fluorescence, antagonist;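 active means inhibition above a per-plate cutoff, the mean inhibition of test compounds on that plate plus 3 SD, cut at about 49% in these data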;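 further: 0% = DMSO plus EC80 beta-PEA response and 100% = DMSO alone without agonist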
#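 Test system: RD-HGA16 CHO cells with stable hTAAR1 and Gα16 / Probe or stimulus: EC80 β-phenethylamine stimulus / Times: seeding 17-24 h prior, 75-min 37 °C, 30-min RT dye loading / Detection: Fluo-8 calcium-sensitive fluorescence / Read-out basis: % inhibition scaled between DMSO and EC80 PEA controls / Repeats: singlicate, one well per test compound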
# TAAR1 agonist – human TAAR1 agonism; Q96RJ0; CHO RD-HGA16 TAAR1, Fluo-8 calcium fluorescence; vehicle wells 0%, saturating PEA agonist 100%; activation, % at 3 µM; hit rate 0.99% among 360,000; AID 624467;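 active means activation above the mean activation of all test compounds in the run plus 3 SD, cut at about 38% in these data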
#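 Test system: RD-HGA16 (CHO) cells co-expressing Gα16 and hTAAR1 | Doses: Single dose, 3 µM | Schedule: 17-24 h seeding, 75 min 37 °C dye, 30 min RT | Evaluation: % activation from peak over basal fluorescence ratio, DMSO-to-PEA scaled | Technique: Kinetic Fluo-8 calcium fluorescence | Benchmarks: Low control DMSO, high control PEA (EC100)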
# OX1R antag-1 – blocks the human orexin 1 receptor. OX1R-expressing cells, FRET antagonist read-out. AID 485270. inhibition, % at 6.6 µM. hit rate 1.8% among 330,000. O43613; in the data active means inhibition mostly above about 38%, no sharp cut-off; inactive means mostly below about 40%;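 further: 0% = agonist challenge alone and 100% = reference antagonist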
# Target sequence (O43613 whole entry, looked up): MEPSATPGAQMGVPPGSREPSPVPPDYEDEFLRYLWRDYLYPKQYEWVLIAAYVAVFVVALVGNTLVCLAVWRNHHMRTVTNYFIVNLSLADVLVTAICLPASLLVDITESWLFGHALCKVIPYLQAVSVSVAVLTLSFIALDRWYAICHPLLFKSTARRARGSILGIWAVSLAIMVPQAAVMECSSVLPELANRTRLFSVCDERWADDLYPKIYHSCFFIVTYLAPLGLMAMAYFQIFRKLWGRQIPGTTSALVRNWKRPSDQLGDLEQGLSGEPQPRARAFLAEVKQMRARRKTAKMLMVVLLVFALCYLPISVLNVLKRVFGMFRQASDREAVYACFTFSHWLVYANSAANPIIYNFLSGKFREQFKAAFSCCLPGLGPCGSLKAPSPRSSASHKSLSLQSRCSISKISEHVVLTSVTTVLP
# GPR7 antagonist – antagonists of human GPR7 (neuropeptides B/W receptor 1) | P48145 | GPR7-expressing cells, fluorescence antagonist assay | inhibition, % at 4.4 µM | hit rate 1.1% among 290,000 | AID 1861; in the data active means inhibition above about 16%, passing the limit was not always enough;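 further: cells stimulated with the agonist NPW; 0% = agonist with vehicle and 100% = vehicle without agonist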
# OX1R antag-2 – antagonists of human orexin 1 receptor | CHO/OX1R cells, Fluo-8 calcium fluorescence, orexin A | inhibition, % at 5 µM | hit rate 0.43% among 330,000 | AID 434989;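 active means inhibition above its plate's threshold, mean inhibition of all tested compounds on the plate plus 3 SD, cut at about 37% in these data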;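 further: 0% = orexin A challenge wells and 100% = SB-334867-A antagonist wells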
# CHO parental Ca – counter-screen for OX1R antagonists: effect in parental CHO cells | parental CHO-K1, ATP-induced calcium, Fluo-8 fluorescence | inhibition, % at 5.6 µM | hit rate 0.63% among 330,000 | AID 463079;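 active means inhibition above that plate's mean sample inhibition plus 3 SD, cut at about 26% in these data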;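 further: 0% = ATP-challenged DMSO wells and 100% = DMSO wells without ATP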
#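 Assay system – parental CHO cells · Reagent – ATP stimulus · Detection – intracellular calcium via Fluo-8 no-wash fluorescent dye · Evaluation – percent inhibition of ATP-evoked calcium rise, normalized to controls · Controls – ATP wells versus no-ATP DMSO wells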
# nonsel antag count – nonselective antagonist in TAAR1 antagonist counter-screen. shares compounds with TAAR1 antagonist. AID 651780. inhibition, % at 3 µM. hit rate 77% among 2,400. counterscreen cell line, calcium fluorescence, antagonist mode; in the data active means inhibition above about 22%;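 further: CHO-Ga16 host cells stimulated with ATP at an EC80 level; 0% = agonist EC80 plus vehicle and 100% = vehicle without agonist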
# TAAR1 ant conf – human TAAR1 antagonism, confirmed. shares compounds with TAAR1 antagonist. TAAR1-expressing cells, fluorescence antagonist read-out. inhibition, % at 3 µM. hit rate 40% among 2,400; in the data active means inhibition above about 49%;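 further: CHO-Ga16 host cells challenged with agonist PEA near its EC80; 0% = agonist at EC80 plus vehicle and 100% = vehicle with no agonist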
# Ga16 ag counter – nonselective Ga16 agonist in TAAR1 antagonist counter-screen; shares compounds with TAAR1 antagonist; Ga16-expressing cells, calcium fluorescence, agonist counterscreen; activation, % at 3 µM; hit rate 18% among 2,400; in the data active means activation above about 12%;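 further: 0% = vehicle wells and 100% = saturating stimulus response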
# TAAR1 ag counter – activates human TAAR1 in antagonist counter-screen. shares compounds with TAAR1 antagonist. hTAAR1 cell line, fluorescence activation, agonist mode. activation, % at 3 µM. hit rate 2% among 2,400; in the data active means activation above about 37%;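 further: CHO cells stably expressing TAAR1 with calcium dye readout; 0% = DMSO vehicle and 100% = full agonist response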
# * hit, by the source's call; / = no result given. The list is not random: actives were taken first. Their share in the collection is about 4.5%.
SMILES,TAAR1 antagonist,TAAR1 agonist,OX1R antag-1,GPR7 antagonist,OX1R antag-2,CHO parental Ca,nonsel antag count,TAAR1 ant conf,Ga16 ag counter,TAAR1 ag counter
CCOC(=O)C1=C(C(=O)OCC)N(CC)CCC1=O,17,2,/,/,/,/,/,/,/,/
O=C(Nc1cccc(-c2nnc(-c3ccccc3)o2)c1)c1ccco1,50*,12,29,/,-25,-9,29*,44,7,13
COc1ccccc1/C=N/NC(=O)c1nnn(-c2nonc2N)c1CN(C)c1ccccc1,37,-2,37,-21,30,-13,/,/,/,/
CC1(C)CC(NC(=O)COc2ccc([N+](=O)[O-])cc2)CC(C)(C)N1,-2,5,20,-6,-22,-11,/,/,/,/
CC1(C)C2CCC(CN)C1C2 (stereo not drawn),-8,2,/,/,/,/,/,/,/,/
COc1ccc(NC(=O)Cn2cnc3c(oc4nc5c(cc43)COC(C)(C)C5)c2=O)cc1,-19,1,12,-3,-2,-8,/,/,/,/
Cc1cc(NC(=O)c2cccnc2)ccc1NC(=O)c1cc2ccccc2o1,57*,32,9,9,-12,-11,22*,44,10,37
COc1ccc(CCn2c(C)cc3c(c2=O)C(c2ccc4c(c2)OCO4)C(C#N)=C(N)O3)cc1OC (stereo not drawn),53*,2,15,-1,-22,-8,29*,37,4,4
COc1ccc(/C=N/NC(=O)c2nc(-c3ccccc3)cc(-c3ccccc3)n2)cc1OC,51*,21,16,0,-20,-16,26*,44,7,9
O=C(O)c1cccc(NC2=C(Cl)C(=O)c3ccccc3C2=O)c1,9,-1,/,-3,/,/,/,/,/,/
Cc1ccc([C@H]2C(C(=O)O)=CC[C@@H](c3ccc(Cl)cc3)N2S(=O)(=O)c2ccc(C)cc2)cc1,66*,6,39*,/,37,-6,11,46,2,1
CSCCC(NS(=O)(=O)c1ccc2c(c1)OCCO2)C(=O)N(C)Cc1ccc(C)cc1 (stereo not drawn),63*,11,2,-13,-25,-14,23*,47,11,11
COc1ccc(CCn2c(C)cc(C(=O)CSc3nc(N)cc(=O)[nH]3)c2C)cc1,51*,20,20,-15,6,15,37*,48,8,6
C=CCN1C[C@H](COC(=O)c2cccc(C)c2)Oc2cccc(F)c2S1(=O)=O,49*,1,/,/,/,/,38*,50*,7,6
CC(=O)NC(CC(=O)N1CCN(C(C)=O)CC1)c1ccccc1 (stereo not drawn),-13,4,17,-13,-13,0,/,/,/,/
COc1ccc(NC(=O)CC2C(=O)N(C)C(=S)N2CCc2ccc(F)cc2)cc1 (stereo not drawn),58*,19,2,0,-14,-3,31*,50*,14*,11
O=[N+]([O-])c1ccc(-c2c(-c3ccccc3)ncc3ccc(F)cc23)cc1,74*,0,15,/,-1,-25,19,66*,-1,-2
O=S(=O)(c1cccc2nsnc12)N1CCCCC1,-4,0,41,-18,-14,-3,/,/,/,/
CC1(C(=O)NS(=O)(=O)c2ccc(Br)cc2)CCN1C(=O)CCC1CCCC1 (stereo not drawn),17,3,/,/,/,/,/,/,/,/
COc1ccc(C)cc1NCc1cc(=O)oc2cc(-c3ccccc3)c(O)cc12,5,5,13,15,-3,-12,/,/,/,/
O=C(c1ccco1)N(CCCN1CCOCC1)c1nc(-c2ccc(F)cc2)cs1,57*,8,20,7,-10,-20,20,39,5,6
COc1ccc(NC(=O)CSc2ncc(-c3ccc(F)cc3)n2Cc2ccco2)cc1,26,5,33,13,6,-14,/,/,/,/
